Experimental data as given in ChEMBL document CHEMBL1141081, “Discovery and characterization of aminopiperidinecoumarin melanin concentrating hormone receptor 1 antagonists” (J Med Chem, 2005).
pIC50: −log10 of the molar value. Several values for one entry are separate records, joined by “and”; a condition that tells them apart may be missing. Equal values may be shown once.

How the values were obtained:
[1] = biological target: T1, Melanin-concentrating hormone receptor 1 (Homo sapiens, UniProt Q99705); assay: Inhibition of melanin concentrating hormone receptor 1 mediated [Ca2+] release in IMR-32 cells in Ca+2 release cell assay; type: functional, cell-based
T1 sequence (Q99705 whole entry): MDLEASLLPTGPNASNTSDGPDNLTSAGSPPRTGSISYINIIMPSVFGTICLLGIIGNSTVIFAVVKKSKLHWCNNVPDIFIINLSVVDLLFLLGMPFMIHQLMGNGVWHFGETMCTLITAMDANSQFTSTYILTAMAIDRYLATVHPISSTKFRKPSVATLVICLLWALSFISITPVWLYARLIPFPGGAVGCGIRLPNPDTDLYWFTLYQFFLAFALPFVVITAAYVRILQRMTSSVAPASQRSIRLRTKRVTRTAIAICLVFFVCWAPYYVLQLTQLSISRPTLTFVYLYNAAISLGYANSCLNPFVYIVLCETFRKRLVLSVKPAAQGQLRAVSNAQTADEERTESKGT

[2] = biological target: T1, Melanin-concentrating hormone receptor 1; assay: Inhibitory concentration aganist melanin concentrating hormone receptor 1 expressed in IMR-32 cells using [125I]MCH; type: cell-based
[3] = Plasma concentration at the end of the first infusion in dog cardiovascular assay; value is in between 1.36-1.43; type: ADME, Canis lupus familiaris; conditions: iv
[4] = Plasma concentration at the end of the first infusion in dog cardiovascular assay; value is in between 2.75-2.93; type: ADME, Canis lupus familiaris; conditions: iv
[5] = Brain area under concentration curve after oral administration in diet-induced obese mouse at a dose of 10 mg/kg for 0-24 hr period, n=3; type: ADME, organism-based; set-up: time < 24 hr, dose 10 mg/kg, route oral; conditions: in vivo
How it was run: (§1)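 Diet-induced obese mice were given a single oral dose of 10 mg/kg. Plasma and brain were sampled over 24 h. […] Values are mean ± SEM, n = 3.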

[6] = Plasma area under concentration curve after oral administration in diet-induced obese mouse at a dose of 10 mg/kg for 0-24 hr period,n=3; type: ADME, organism-based; set-up: time < 24 hr, dose 10 mg/kg, route oral; how it was run: as §1
[7] = Maximum concentration in diet-induced obese mouse brain at 10 mg/kg oral administration; n=3; type: ADME, organism-based; set-up: dose 10 mg/kg, route oral; how it was run: as §1
[8] = Concentration in diet-induced obese mouse brain 12 h after 10 mg/kg oral administration; type: ADME, organism-based; set-up: dose 10 mg/kg, route oral; conditions: read-out: C12h; how it was run: as §1
[9] = Brain area under concentration curve after peroral administration in lean mouse at a dose of 10 mg/kg; type: ADME, organism-based; set-up: dose 10 mg/kg, route oral; conditions: in vivo, po
[10] = Plasma area concentration under curve after peroral administration in lean mouse at a dose of 10 mg/kg; type: ADME, organism-based; set-up: dose 10 mg/kg, route oral; conditions: po
How it was run: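 Single oral dose of 10 mg/kg given to lean mice. Plasma exposure is expressed as AUC, and brain AUC was measured alongside it. Interanimal variability was below 25% for all values.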

[11] = Half-life after oral administration; type: ADME, organism-based, Canis lupus familiaris; conditions: dog, in vivo
[12] = Half-life after iv administration at a dose 2.5 mg/kg; type: ADME, organism-based, Canis lupus familiaris; set-up: dose 2.5 mg/kg, route intravenous; conditions: dog, in vivo
How it was run: (§2)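 Male beagle dogs received a single intravenous bolus of 2.5 mg/kg. Plasma was sampled to derive half-life, Cmax, plasma clearance and AUC0-∞. Values are mean ± SEM.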

[13] = biological target: Adrenergic receptor alpha-1 (Homo sapiens) (UniProt P35348+P25100+P35368); assay: Non-selective inhibition against adrenergic-alpha-1 receptor at 10 uM; type: protein assay
[14] = biological target: Dopamine receptor (Homo sapiens) (UniProt P14416+P35462+P21918+P21917+P21728); assay: Non-selective inhibition against dopamine receptor at 10 uM; type: protein assay
[15] = Bioavailability after oral administration; type: ADME, organism-based, Canis lupus familiaris; conditions: dog, in vivo, read-out: Activity
[16] = Drug concentration in brain 1 hr after final dose of 10 mg/kg, administered orally; type: ADME, organism-based; set-up: dose 10 mg/kg, route oral; conditions: mouse, po, read-out: Activity
How it was run: (§3)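 Diet-induced obese mice were dosed orally at 10 or 30 mg/kg b.i.d. for 13 days. Body weight was expressed as % change from vehicle controls. Plasma (μg/mL) and brain (μg/g) drug levels were measured 1 h after the final dose. Values are mean ± SEM, n = 3.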

[17] = Drug concentration in plasma 1 hr after final dose of 10 mg/kg administered orally; type: ADME, organism-based; set-up: dose 10 mg/kg, route oral; conditions: mouse, po, read-out: Activity; how it was run: as §3
[18] = Drug concentration in plasma 1 hr after final dose of 30 mg/kg administered orally; type: ADME, organism-based; set-up: dose 30 mg/kg, route oral; conditions: mouse, po, read-out: Activity; how it was run: as §3
[19] = Plasma concentration after intravenous infusion at a dose of 8 mg/kg/30 min; type: ADME, organism-based, Canis lupus familiaris; set-up: route intravenous; conditions: dog, read-out: Activity
[20] = Plasma concentration after intravenous infusion at a dose of 26 mg/kg/30 min; type: ADME, organism-based, Canis lupus familiaris; set-up: route intravenous; conditions: dog, read-out: Activity
[21] = Plasma concentration after intravenous infusion at a dose of 80 mg/kg measured after approximately 12 min; type: ADME, organism-based, Canis lupus familiaris; set-up: dose 80 mg/kg, route intravenous; conditions: dog, read-out: Activity
[22] = Plasma area under curve after oafter iv administration at a dose 2.5 mg/kg; type: ADME, organism-based, Canis lupus familiaris; set-up: dose 2.5 mg/kg, route intravenous; conditions: dog, in vivo; how it was run: as §2
[23] = biological target: Voltage-gated inwardly rectifying potassium channel KCNH2 (Homo sapiens, UniProt Q12809); assay: Inhibition of human potassium channel HERG
Voltage-gated inwardly rectifying potassium channel KCNH2, sequence (Q12809 whole entry): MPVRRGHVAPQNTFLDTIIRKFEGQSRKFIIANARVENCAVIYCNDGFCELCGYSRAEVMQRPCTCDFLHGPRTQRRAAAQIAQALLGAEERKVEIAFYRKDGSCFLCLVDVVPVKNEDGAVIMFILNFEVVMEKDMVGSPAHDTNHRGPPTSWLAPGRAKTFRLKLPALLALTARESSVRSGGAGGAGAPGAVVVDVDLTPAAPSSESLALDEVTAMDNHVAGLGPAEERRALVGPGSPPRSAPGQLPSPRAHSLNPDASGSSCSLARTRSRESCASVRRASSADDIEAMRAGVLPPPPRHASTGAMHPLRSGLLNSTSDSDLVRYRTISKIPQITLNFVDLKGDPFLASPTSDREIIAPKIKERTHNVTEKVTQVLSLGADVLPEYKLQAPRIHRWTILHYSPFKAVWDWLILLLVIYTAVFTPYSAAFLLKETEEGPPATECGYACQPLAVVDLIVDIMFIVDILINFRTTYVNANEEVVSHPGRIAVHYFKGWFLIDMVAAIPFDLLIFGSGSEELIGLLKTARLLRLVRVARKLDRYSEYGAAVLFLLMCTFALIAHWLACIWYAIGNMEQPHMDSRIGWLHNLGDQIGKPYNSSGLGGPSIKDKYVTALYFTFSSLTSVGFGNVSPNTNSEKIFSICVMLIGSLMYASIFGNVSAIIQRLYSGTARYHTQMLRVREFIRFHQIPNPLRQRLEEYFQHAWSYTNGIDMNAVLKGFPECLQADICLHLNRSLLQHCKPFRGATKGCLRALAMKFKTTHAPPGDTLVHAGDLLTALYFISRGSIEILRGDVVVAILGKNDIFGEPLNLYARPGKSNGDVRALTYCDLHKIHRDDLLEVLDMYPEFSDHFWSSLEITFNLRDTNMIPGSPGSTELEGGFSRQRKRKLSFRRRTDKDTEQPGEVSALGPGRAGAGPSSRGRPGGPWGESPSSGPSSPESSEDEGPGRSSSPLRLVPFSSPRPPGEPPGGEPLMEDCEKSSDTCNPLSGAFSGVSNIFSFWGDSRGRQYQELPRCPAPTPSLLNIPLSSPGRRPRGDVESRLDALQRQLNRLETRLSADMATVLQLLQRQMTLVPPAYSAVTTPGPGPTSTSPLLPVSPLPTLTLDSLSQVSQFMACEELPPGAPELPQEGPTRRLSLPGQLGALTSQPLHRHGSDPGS

[24] = Plasma clearance after iv administration at a dose 2.5 mg/kg; type: ADME, organism-based, Canis lupus familiaris; set-up: dose 2.5 mg/kg, route intravenous; conditions: dog, read-out: Clp (converted); how it was run: as §2
[25] = Peak plasma concentration after oral administration; type: ADME, organism-based, Canis lupus familiaris; set-up: route oral; conditions: dog
[26] = Peak plasma concentration after iv administration at a dose 2.5 mg/kg; type: ADME, organism-based, Canis lupus familiaris; set-up: dose 2.5 mg/kg, route intravenous; conditions: dog; how it was run: as §2
Mus musculus [27] = assay: Drug concentration in brain 1 hr after final dose of 10 mg/kg, administered orally; conditions: po
Mus musculus [28] = assay: Percent change in body weight after oral administration at a dose of 10 mg/kg b.i.d. as compare to vehicle (1% Tween-80 in water) observed for 13 days
Mus musculus [29] = assay: Percent change in body weight after oral administration at a dose of 30 mg/kg b.i.d. as compare to vehicle (1% Tween-80 in water) observed for 13 days
Mus musculus [30] = assay: Percent change in body weight after oral administration at a dose of 30 mg/kg b.i.d. as compare to vehicle (1% Tween-80 in water) observed for 28 days
Mus musculus [31] = assay: Percent change in body weight after oral administration at a dose of 10 mg/kg b.i.d. as compare to vehicle (1% Tween-80 in water) observed for 28 days
[32] = Plasma area under concentration curve after peroral administration in lean mouse at a dose of 10 mg/kg; type: ADME, organism-based; set-up: dose 10 mg/kg, route oral; conditions: po

For O=c1cc(NC2CCN(Cc3ccc4ncoc4c3)CC2)c2cc(Cl)ccc2o1, the pIC50 [1] was 6.34 and the pIC50 [2] was 7.12.
Molecule COc1ccc2oc(O)c/c(=N\C3CCN(Cc4ccc5c(c4)OCO5)CC3)c2c1 has a pIC50 [1] of 7.96, an Activity [3] of 2.84 µg/mL and an Activity [4] of 2.84 µg/mL.
With O=c1cc(NC2CCN(Cc3ccc4[nH]ccc4c3)CC2)c2cc(Cl)ccc2o1 the pIC50 [1] was 7.20, the AUC [5] was 1.18 µg·h/g and the AUC at 24 h [6] was 2870 ng·h/mL. It also gave a Cmax [7] of 182 ng/g, a pIC50 [2] of 8.15 and a concentration at 12 h [8] of 18 ng/g.
O=c1cc(NC2CCN(Cc3ccc4c(c3)OC(F)(F)O4)CC2)c2cc(Cl)ccc2o1 showed a pIC50 [1] of 6.24 and a pIC50 [2] of 7.72.
For O=c1cc(NC2CCN(C/C=C/c3ccccc3)CC2)c2cc(Cl)ccc2o1, the pIC50 [1] was 6.68, the AUC [9] was 2.6 µg·h/g and the AUC [10] was 1920 ng·h/mL. For the same molecule, the pIC50 [2] was 8.05.
Molecule O=c1cc(NC2CCN(Cc3ccc4ccccc4c3)CC2)c2cc(Cl)ccc2o1 has a pIC50 [1] of 7.04 and a pIC50 [2] of 7.68.
Work on O=c1cc(NC2CCN(C/C=C/c3ccccc3)CC2)c2ccccc2o1 yielded a pIC50 [1] of 5.98 and a pIC50 [2] of 6.72.
With O=c1cc(NC2CCN(Cc3ccc4sccc4c3)CC2)c2cc(Cl)ccc2o1 the pIC50 [1] was 6.72 and the pIC50 [2] was 8.22.
Molecule Cn1ccc2ccc(CN3CCC(/N=c4\cc(O)oc5ccc(Cl)cc45)CC3)cc21 has a pIC50 [1] of 6.79 and a pIC50 [2] of 7.22.
With O=c1cc(NC2CCN(Cc3ccc4c(c3)OCO4)CC2)c2cc(Cl)ccc2o1 the pIC50 [1] was 7.55, the AUC at 24 h [6] was 6350 ng·h/mL and the Cmax [7] was 454 ng/g. The half-life [11] was 4.4 h, the half-life [12] was 3.9 h and the pIC50 [2] was 8.70. The inhibition [13] was 75% and 69%, the inhibition [14] was 60% and the bioavailability [15] was 48%. For the same molecule, the concentration at 1 h [16] was 2210 ng/g, the concentration at 1 h [17] was 2000 ng/mL and the concentration at 1 h [18] was 6010 ng/mL. For the same molecule, the concentration at 0.5 h [19] was 3330 ng/mL, the concentration at 0.5 h [20] was 11800 ng/mL and the concentration at 0.2 h [21] was 19900 ng/mL. The AUC [22] was 2660 ng·h/mL, the pIC50 [23] was 5.65 and the clearance [24] was 15.8 mL/min/kg. For the same molecule, the concentration at 12 h [8] was 175 ng/g, the Cmax [25] was 200 ng/mL and the Cmax [26] was 1600 ng/mL. The concentration at 1 h (Mus musculus [27]) was 6460 ng/g, the “% change” value (Mus musculus [28]) was -6.9% and the “% change” value (Mus musculus [29]) was -18.2%. For the same molecule, the “% change” value (Mus musculus [30]) was -31% and the “% change” value (Mus musculus [31]) was -16%.
Molecule O=c1cc(NC2CCN(Cc3ccc4ocnc4c3)CC2)c2cc(Cl)ccc2o1 has a pIC50 [1] of 6.79, an AUC [5] of 0 µg·h/g and a pIC50 [2] of 8.52.
O=c1cc(NC2CCN(Cc3ccc4cc[nH]c4c3)CC2)c2cc(Cl)ccc2o1 showed a pIC50 [1] of 7.55 and a pIC50 [2] of 7.62.
For CC(C)(C)c1ccc(CN2CCC(/N=c3\cc(O)oc4ccc(Cl)cc34)CC2)cc1, the pIC50 [1] was < 5.00.
For O=c1cc(NC2CCN(Cc3ccc4c(c3)CCO4)CC2)c2cc(Cl)ccc2o1, the pIC50 [1] was 7.39, the AUC [5] was 0.449 µg·h/g and the AUC at 24 h [6] was 621 ng·h/mL. The Cmax [7] was 294 ng/g and the pIC50 [2] was 7.57.
For COc1ccc2oc(O)c/c(=N\C3CCN(C/C=C/c4ccccc4)CC3)c2c1, the pIC50 [1] was 7.36, the AUC [9] was 0.43 µg·h/g and the AUC [32] was 980 ng·h/mL. The pIC50 [2] was 8.40.
